# Measured values from ChEMBL document CHEMBL1671645, “Pharmacokinetics and absorption of posaconazole oral suspension under various gastric conditions in healthy volunteers” (Antimicrob Agents Chemother, 2009).
# What was measured:
# [1] = Tmax in healthy human at 400 mg administered as single dose suspension coadministered with nutritional supplement and 4 mg loperamide as two 2 mg tablets; format: ADME, organism-based; details: in vivo
# Summary of the method: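 Oral suspension (40 mg/ml) single dose with nutritional supplement plus loperamide 4 mg single dose, healthy volunteers, three-way crossover with 7–10-day washout. EDTA plasma drawn predose and 1–168 h postdose. LC-MS/MS assay (LLOQ 5.00 ng/ml). Noncompartmental parameters; Tmax reported as median (range).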
# Homo sapiens [2] = test: Toxicity in healthy human assessed as adverse events at 400 mg administered as single dose suspension after consumption of high fat meal; format: organism-based; details: in vivo
# Summary of the method: (§1)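 Healthy volunteers monitored for adverse events, vital signs, clinical laboratory values and 12-lead ECG. Adverse events tabulated by body system or organ class and severity and summarized by treatment across the crossover regimens.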
# Homo sapiens [3] = test: Toxicity in healthy human assessed as nausea at 400 mg administered as single dose suspension coadministered with nutritional supplement and 4 mg loperamide as two 2 mg tablets; format: organism-based; details: in vivo
# Summary of the method: (§2)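 Three-way randomized crossover in 13 healthy volunteers with a 7- to 10-day washout. Each period was one 400-mg oral posaconazole suspension dose with a nutritional supplement. Metoclopramide 10 mg was given orally three times daily on the day before and the day of dosing; loperamide was a single 4 mg. Safety was assessed from adverse events, tabulated by body system and severity per treatment.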
# Homo sapiens [4] = test: Toxicity in healthy human assessed as adverse events at 400 mg administered as single dose suspension after 20 mins after consumption of high fat meal; format: organism-based; details: in vivo; summary of the method: as §1
# [5] = AUC in fasted healthy human at 400 mg administered as single dose suspension coadministered with acidic carbonated beverage and proton pump inhibitor; format: ADME, organism-based; details: plasma
# Summary of the method: (§3)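 This was a four-way crossover in 12 healthy subjects with 7–10 day washouts. Each took one fasting 400 mg oral suspension dose, with 12 oz ginger ale and/or esomeprazole 40 mg once each morning on days −2 to 1, with dosing on day 1. Plasma was sampled 0–168 h and measured by LC-MS/MS (LLOQ 5.00 ng/ml). Analysis was noncompartmental, with CL/F = dose/AUC_I and V/F = (CL/F)/K.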
# Homo sapiens [6] = test: Toxicity in healthy human assessed as nausea at 400 mg administered as single dose suspension coadministered with nutritional supplement; format: organism-based; details: in vivo; summary of the method: as §2
# [7] = Cmax in healthy human plasma at 400 mg BID, po administered as suspension for 7 days coadministered with nutritional supplement; format: ADME, organism-based; design: dose 400 mg, route oral
# Summary of the method: (§4)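 Twelve healthy subjects took oral suspension for 7 days as 400 mg BID or 200 mg QID, either fasting or with a Boost-type nutritional supplement, in a crossover with 14–21 day washouts. Nonfat snacks of 800 cal/day or less were allowed. Plasma was sampled 0–168 h after the day-7 morning dose only and analysed by LC-MS/MS. AUC is AUC_τ, normalized to dose.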
# [8] = Tmax in fasted healthy human at 400 mg administered as single dose suspension coadministered with acidic carbonated beverage; format: ADME, organism-based; details: in vivo
# Summary of the method: (§5)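 Single oral suspension dose in fasting healthy volunteers, alone, with 12 oz ginger ale, after esomeprazole 40 mg once each morning days −2 to 1, or both; four-way crossover, 7–10-day washout. EDTA plasma 0–168 h. LC-MS/MS (LLOQ 5.00 ng/ml). t1/2 = ln(2)/K from terminal log-linear regression; Tmax median.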
# [9] = Apparent volume of distribution in fasted healthy human at 400 mg administered as single dose suspension coadministered with proton pump inhibitor; format: ADME, organism-based; details: in vivo, read-out: Vc/F; summary of the method: as §3
# Homo sapiens [10] = test: Toxicity in healthy human assessed as dizziness at 400 mg administered as single dose suspension coadministered with nutritional supplement; format: organism-based; details: in vivo; summary of the method: as §2
# [11] = AUC in fasted healthy human at 400 mg administered as single dose suspension; format: ADME, organism-based; details: plasma
# Homo sapiens [12] = test: Toxicity in healthy human assessed as fatigue at 400 mg administered as single dose suspension coadministered with nutritional supplement; format: organism-based; details: in vivo; summary of the method: as §2
# Homo sapiens [13] = test: Toxicity in healthy human assessed as adverse events at 400 mg administered as single dose suspension; format: organism-based; details: in vivo; summary of the method: as §1
# Homo sapiens [14] = test: Toxicity in healthy human assessed as headache at 200 mg QID, po administered as suspension for 7 days coadministered with nutritional supplement; format: organism-based; details: in vivo, 168 h
# Summary of the method: (§6)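 Healthy volunteers (n = 12) took oral posaconazole suspension (40 mg/ml) for 7 days in a four-way randomized crossover with a 14- to 21-day washout. Subjects stayed fasted throughout, with nonfat snacks up to 800 cal/day allowed. Where given, Boost was taken with each dose. Safety covered adverse events, vital signs, clinical labs and 12-lead ECG, with AEs tabulated by body system and severity per treatment.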
# Homo sapiens [15] = test: Toxicity in healthy human assessed as asthenia at 200 mg QID, po administered as suspension for 7 days; format: organism-based; details: in vivo, 168 h; summary of the method: as §1
# [16] = Cmax in fasted healthy human plasma at 400 mg administered as single dose suspension coadministered with acidic carbonated beverage and proton pump inhibitor; format: ADME, organism-based; design: dose 400 mg; summary of the method: as §3
# [17] = Half life in fasted healthy human at 400 mg administered as single dose suspension coadministered with acidic carbonated beverage and proton pump inhibitor; format: ADME, organism-based; details: in vivo; summary of the method: as §5
# [18] = Cmax in healthy human plasma at 200 mg QID, po administered as suspension for 7 days coadministered with nutritional supplement; format: ADME, organism-based; design: dose 200 mg, route oral; summary of the method: as §4
# [19] = Half life in fasted healthy human at 400 mg administered as single dose suspension coadministered with proton pump inhibitor; format: ADME, organism-based; details: in vivo; summary of the method: as §5
# [20] = Apparent volume of distribution in healthy human at 400 mg administered as single dose suspension coadministered with nutritional supplement and 10 mg metoclopramide; format: ADME, organism-based; details: in vivo, po, read-out: Vc/F
# Summary of the method: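 A three-way crossover in 13 healthy subjects gave one 400 mg oral suspension dose with a nutritional supplement, either alone, with metoclopramide 10 mg orally three times daily on the day before and the day of dosing, or with a single 4 mg dose of loperamide. Plasma was taken 0–168 h for LC-MS/MS. Analysis was noncompartmental.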
# [21] = Tmax in fasted healthy human at 400 mg administered as single dose suspension after 20 mins after consumption of high fat meal; format: ADME, organism-based; details: in vivo
# Summary of the method: (§7)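 Single oral suspension dose in healthy volunteers while fasting, 5 min before, midway through (about 10 min into a 20-min meal), or 20 min after a high-fat meal (approx 50 g fat); four-way crossover, 7–10-day washout. Plasma 0–168 h by LC-MS/MS (LLOQ 5.00 ng/ml). t1/2 = ln(2)/K; Tmax median.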
# Homo sapiens [22] = test: Toxicity in healthy human assessed as adverse events at 400 mg administered as single dose suspension coadministered with nutritional supplement and 10 mg metoclopramide; format: organism-based; details: in vivo; summary of the method: as §1
# [23] = Half life in healthy human at 400 mg administered as single dose suspension coadministered with nutritional supplement; format: ADME, organism-based; details: in vivo
# Summary of the method: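 Single oral suspension dose with nutritional supplement, alone or with metoclopramide 10 mg orally three times daily on the day before and the day of dosing; three-way crossover, 7–10-day washout. EDTA plasma predose to 168 h, LC-MS/MS (LLOQ 5.00 ng/ml). t1/2 = ln(2)/K from terminal slope; Tmax median.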
# Homo sapiens [24] = test: Toxicity in healthy human assessed as dizziness at 200 mg QID, po administered as suspension for 7 days coadministered with nutritional supplement; format: organism-based; details: in vivo, 168 h
# Summary of the method: as §6, with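 “mg/ml) with Boost at each dose” for “mg/ml)”, “allowed.” for “allowed. Where given, Boost was taken with each dose.”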
# [25] = Half life in fasted healthy human at 400 mg administered as single dose suspension after consumption of high fat meal; format: ADME, organism-based; details: in vivo; summary of the method: as §7
compound,measurement,setting,value
CC[C@@H]([C@H](C)O)n1ncn(-c2ccc(N3CCN(c4ccc(OC[C@@H]5CO[C@@](Cn6cncn6)(c6ccc(F)cc6F)C5)cc4)CC3)cc2)c1=O [POSACONAZOLE],Tmax,[1],5 h
same,Activity,Homo sapiens [2],25%
same,Activity,Homo sapiens [3],23%
same,Activity,Homo sapiens [4],25%
same,AUC,[5],4180 ng·h/mL
same,Activity,Homo sapiens [6],23%
same,Cmax,[7],1590 ng/mL
same,Tmax,[8],4 h
same,Vd/F,[9],4350 L
same,Activity,Homo sapiens [10],15%
same,AUC,[11],4280 ng·h/mL
same,Activity,Homo sapiens [12],15%
same,Activity,Homo sapiens [13],25%
same,Activity,Homo sapiens [14],25%
same,Activity,Homo sapiens [15],25%
same,Cmax,[16],93.3 ng/mL
same,half-life,[17],27.8 h
same,Cmax,[18],2160 ng/mL
same,half-life,[19],25.7 h
same,Vd/F,[20],2280 L
same,Tmax,[21],6 h
same,Activity,Homo sapiens [22],38%
same,half-life,[23],24.3 h
same,Activity,Homo sapiens [24],33%
same,half-life,[25],22.6 h
